In ChEMBL document CHEMBL4411261, “Down-Regulation of the Androgen Receptor by G-Quadruplex Ligands Sensitizes Castration-Resistant Prostate Cancer Cells to Enzalutamide” (J Med Chem, 2018):
Calls of active or inactive are those of the source. The calls are words filed in the database; no cut-off is given here.

Columns and labels:
Quadruplex DNA [1] = test: Stabilization of 5'-FAM/3'-TAMRA labelled AR3 G-quadruplex oligonucleotide (unknown origin) assessed as change in melting temperature t1/2 at 1 uM after 16 hrs in presence of 100 mM K+ by FRET assay; assay type: nucleic-acid assay
In short: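 FRET melting: FAM/TAMRA dual-labelled oligos (0.25 μM) folded in 10 mM lithium cacodylate pH 7.4 with 100 mM KCl (95 °C 5 min, cooled 4 h); ligand added at 1 μM final, 16 h room temperature. FAM emission followed 30−95 °C at 1 °C/min; curves normalized 0 to 1, T1/2 at 0.5 fraction.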

PNT1A = test: Cytotoxicity against human PNT1A cells assessed as reduction in cell viability after 48 hrs by MTS assay; assay type: cell-based
In short: (§1)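 Cells kept in RPMI-1640 with 10% fetal calf serum, 37 °C, 5% CO2. Seeded, after 24 h treated with 0.0001, 0.001, 0.01, 0.1, 1 and 10 μM compound (DMSO stocks freshly diluted in medium) for 48 h. MTS added 4 h, absorbance 490 nm; IC50 from curves of % viability inhibition versus DMSO-treated cells against log concentration.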

DU-145 = test: Cytotoxicity against human DU145 cells assessed as reduction in cell viability after 48 hrs by MTS assay; assay type: functional, cell-based; conditions: DU-145, 48 h; in short: as §1
LNCaP = test: Cytotoxicity against human LNCAP cells expressing androgen receptor T877A point mutant assessed as reduction in cell viability after 48 hrs by MTS assay; assay type: functional, cell-based; in short: as §1
[2] = Drug uptake in human 22Rv1 cells expressing full length androgen receptor H875Y point mutant at 160 nM after 24 hrs by DAPI staining-based fluorescence microscopic analysis; assay type: ADME, cell-based; conditions: cwr22r, 0.16 µM
Quadruplex DNA [3] = test: Stabilization of AR G-quadruplex oligonucleotide in human LNCAP cells assessed as down-regulation of KLK3 mRNA expression at IC50 after 48 hrs by RT-PCR analysis; assay type: cell-based
In short: (§2)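 Transcripts quantified by TaqMan real-time PCR with RNaseP as normalizer; relative quantity versus untreated cells by the 2−ΔΔCt method. Panel genes measured with a 92-gene cancer-mechanism TaqMan array.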

Quadruplex DNA [4] = test: Stabilization of AR G-quadruplex oligonucleotide in human LNCAP cells assessed as down-regulation of KLK3 mRNA expression at IC50 after 72 hrs by RT-PCR analysis; assay type: cell-based
In short: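 Cells grown in RPMI-1640 with 10% fetal calf serum, 37 °C, 5% CO2, treated at an equitoxic concentration. Transcripts quantified by TaqMan real-time RT-PCR, normalized to RNaseP, expressed as relative quantity versus untreated cells (calibrator) by the 2−ΔΔCt method.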

Quadruplex DNA [5] = test: Stabilization of AR G-quadruplex oligonucleotide in human 22Rv1 cells assessed as reduction in AR-FL protein level by immunoblotting assay; assay type: cell-based
Quadruplex DNA [6] = test: Stabilization of AR G-quadruplex oligonucleotide in human 22Rv1 cells assessed as reduction in AR-Vs protein level by immunoblotting assay; assay type: cell-based
[7] = Stabilization of AGTGAGAGTGAGAGAGAGAGTGAGAGTGAGAGTGA ssDNA (unknown origin) assessed as effect on conformational change at 16 uM after 16 hrs in presence of 100 mM K+ by CD spectra analysis
In short: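 CD: oligos at 4 μM final in 10 mM lithium cacodylate pH 7.4, 100 mM KCl, annealed 95 °C 5 min then 4 h room temperature; duplex from equimolar strands. Ligand 16 μM final, 16 h room temperature. Spectra 230−320 nm, 5 mm cell, two scans averaged at 20 °C, buffer-subtracted; melting from spectra 20−90 °C in 5 °C steps.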

Quadruplex DNA [8] = test: Stabilization of AR G-quadruplex oligonucleotide in human 22Rv1 cells assessed as down-regulation of ITGB3 mRNA expression at IC50 after 48 hrs by RT-PCR analysis; assay type: cell-based; in short: as §2
Quadruplex DNA [9] = test: Stabilization of AR G-quadruplex oligonucleotide in human 22Rv1 cells assessed as down-regulation of MAX mRNA expression at IC50 after 48 hrs by RT-PCR analysis; assay type: cell-based; in short: as §2
Quadruplex DNA [10] = test: Stabilization of AR G-quadruplex oligonucleotide in human 22Rv1 cells assessed as up-regulation of WNT1 mRNA expression at IC50 after 48 hrs by RT-PCR analysis; assay type: cell-based; in short: as §2
Quadruplex DNA [11] = test: Stabilization of AR G-quadruplex oligonucleotide in human DU145 cells assessed as down-regulation of MAX mRNA expression at IC50 after 48 hrs by RT-PCR analysis; assay type: cell-based; in short: as §2
Quadruplex DNA [12] = test: Stabilization of AR G-quadruplex oligonucleotide in human 22Rv1 cells assessed as inhibition of telomerase activity at IC50 after 48 hrs by TRAP assay; assay type: cell-based
Quadruplex DNA [13] = test: Stabilization of AR G-quadruplex oligonucleotide in human 22Rv1 cells assessed as reduction in cyclin D1 protein level at IC50 after 48 hrs by Western immunoblot assay; assay type: cell-based
PC-3 [14] = test: Effect on JUN mRNA expression in human PC3 cells at IC50 after 48 hrs by RT-PCR analysis; assay type: functional, cell-based; in short: as §2
Quadruplex DNA [15] = test: Stabilization of AR G-quadruplex oligonucleotide in human LNCAP cells assessed as reduction in PSA protein level by immunoblotting assay; assay type: cell-based
In short: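 Lysate proteins immunoblotted. Vinculin or β-actin used as loading control, peroxidase-linked secondary antibodies, ECL chemiluminescent detection, autoradiography, densitometric scan. Untreated cells received DMSO.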

CWR22R = test: Synergistic cytotoxicity against human 22Rv1 cells expressing full length androgen receptor H875Y point mutant assessed as combination index for reduction in cell viability measured at ED75 Enzalutamide at 0.001 to 0.1 uM after 72 hrs by MTS assay based Chou and Talay's plot analysis; assay type: functional
In short: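 Cells in RPMI-1640 with 10% fetal calf serum were exposed to ligand (0.001−0.1 μM) plus enzalutamide (0.5−50 μM) at a fixed ratio, five concentrations, for 72 h at 37 °C, 5% CO2. Viability read by MTS absorbance at 490 nm after 4 h. Combination index computed at ED50 and ED75 by the Chou–Talalay method.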

Quadruplex DNA [16] = test: Stabilization of AR G-quadruplex oligonucleotide in human 22Rv1 cells assessed as regulation of AKT1 mRNA expression at IC50 after 48 hrs by RT-PCR analysis; assay type: cell-based; in short: as §2
Quadruplex DNA [17] = test: Stabilization of AR G-quadruplex oligonucleotide in human 22Rv1 cells assessed as regulation of ERBB2 mRNA expression at IC50 after 48 hrs by RT-PCR analysis; assay type: cell-based; in short: as §2
Quadruplex DNA [18] = test: Stabilization of AR G-quadruplex oligonucleotide in human 22Rv1 cells assessed as down-regulation of CCND1 mRNA expression at IC50 after 48 hrs by RT-PCR analysis; assay type: cell-based; in short: as §2
Quadruplex DNA [19] = test: Stabilization of AR G-quadruplex oligonucleotide in human 22Rv1 cells assessed as down-regulation of CCNE1 mRNA expression at IC50 after 48 hrs by RT-PCR analysis; assay type: cell-based; in short: as §2
Quadruplex DNA [20] = test: Stabilization of AR G-quadruplex oligonucleotide in human 22Rv1 cells assessed as up-regulation of BAX mRNA expression at IC50 after 48 hrs by RT-PCR analysis; assay type: cell-based; in short: as §2
PC-3 [21] = test: Synergistic cytotoxicity against human PC3 cells assessed as ED75 for Enzalutamide at 0.001 to 0.1 uM after 72 hrs by MTS assay

## CN(C)CCCn1c(=O)c2ccc3c(=O)n(CCCN(C)C)c(=O)c4c5[nH]c6ccccc6[nH]c5c(c1=O)c2c34.Cl.Cl
Quadruplex DNA [1]
  ΔTm: 31 °C
PNT1A
  IC50: 280 nM
DU-145
  IC50: 80 nM
LNCaP
  IC50: 140 nM
[2]
  Drug uptake: Active
Quadruplex DNA [3]
  Activity: Active
Quadruplex DNA [4]
  Activity: inactive
Quadruplex DNA [5]
  Activity: Active
Quadruplex DNA [6]
  Activity: Active
[7]
  Activity: inactive
Quadruplex DNA [8]
  Activity: Active
Quadruplex DNA [9]
  Activity: Active
Quadruplex DNA [10]
  Activity: Active
Quadruplex DNA [11]
  Activity: Active
Quadruplex DNA [12]
  inhibition: Active
Quadruplex DNA [13]
  Activity: Active
PC-3 [14]
  Activity: inactive
Quadruplex DNA [15]
  Activity: Active
CWR22R
  CI: <1
Quadruplex DNA [16]
  Activity: Active
Quadruplex DNA [17]
  Activity: Active
Quadruplex DNA [18]
  Activity: Active
Quadruplex DNA [19]
  Activity: Active
Quadruplex DNA [20]
  Activity: Active
PC-3 [21]
  ED75: 21100 nM
